Unmarked numbers belong to inactive results. Inconclusive results are not listed. Activity calls are given as the source filed them.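 How the source made its calls, unless noted: active means inhibition over a set limit, the all-compound mean plus 3 SD, in both replicate runs; inconclusive means over that limit in just one replicate run; inactive means at or under that limit in both runs.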
Experiments:
[1] = OD615 S. cerevisiae growth inhibition, permissive medium, pilot counter-assay, permissive growth control for S. cerevisiae lifespan shortening project (AID 705;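 active means growth inhibition above 25% in both replicates, a cutoff set 3 SD above the mean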); details: OD615, 24 h, at 10 µM, active compounds read high
Procedure, shortened: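 System: Engineered DeaD yeast | Buffer or medium: SC raffinose/galactose permissive medium | Doses: 10 µM single dose, 0.25% DMSO | Times: 24 h exposure, 30 °C | Measured by: OD615 turbidity read | Read-out: Yeast growth inhibition indicated by reduced 24 h OD615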

[2] = Restrictive medium S. cerevisiae growth inhibition, OD615, pilot screen of yeast lifespan reduction project, restrictive growth control (AID 706;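 active means growth inhibition above a set limit, 3 SD over mean compound inhibition, in both replicates, cut at about 43% in these data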;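 further: modified DeaD lifespan yeast strain shifted to restrictive glucose medium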); details: OD615, 48 h, at 10 µM, active compounds read high
Procedure, shortened: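 Assay system: engineered S. cerevisiae DeaD strain; Buffer or medium: CSMM-D glucose medium; Dosing: 10 µM compound, 0.25% DMSO; Times: cell pre-growth 4 h, compound exposure 48 h, 30 °C; Detection: absorbance (optical density) measured at 615 nm.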

[3] = viability gain of MRP-1-high H69AR cells under doxorubicin, pilot screen, MRP-1 activator project, CellTiter-Glo, duplicate (AID 807;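 active means viability increase at or above a cutoff of the median across tested compounds plus 3 SD, cut at about 8.5% in these data, passing the limit was not always enough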;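 further: compound pretreatment 18-22 h then 72 h combined with doxorubicin; 0% = doxorubicin alone and 100% = vehicle without doxorubicin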); details: H69AR viability with doxorubicin, CellTiter-Glo luminescence; at 10 µM; active compounds read high
[4] = growth suppression of beta-catenin knockout HCT116, pilot screen, human colon tumor cells (AID 823;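 active means cell viability at or below a set limit in both duplicate runs, the limit being the all-compound median minus 4 SD, cut at about 23% in these data, passing the limit was not always enough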;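 further: 0% = wells killed by 20 µM Hyamine and 100% = untreated DMSO cell wells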); details: CellTiter-Glo, 60 h, at 10 µM, active compounds read low
[5] = growth suppression of PTEN-deleted HCT116, pilot screen, cell-based, HCT116 clonal line, CellTiter-Glo (AID 824;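 active means viability at or below 27.92% in each of two runs, the all-compound median minus 4 SD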;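 further: 0% = 20 µM Hyamine control and 100% = vehicle cell control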); details: 60 h, at 10 µM, active compounds read low
[6] = inhibitors of the yeast RAM network, pilot screen, dse1pr::URA3 reporter, 5-FOA selection (AID 869);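 further: 0% = DMSO wells with no growth and 100% = 10 µM 1-NA-PP1 with full growth; RAM network block rescues cells from 5-FOA so hits raise OD615 growth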; details: S. cerevisiae dse1pr::URA3 5-FOA growth, OD615, 2 d; at 10 µM; active compounds read high; strain carries analog-sensitive mutant Cbk1 kinase
[7] = RAM signaling pathway blockade in yeast – S. cerevisiae, Pdr1DBD-CYC8 efflux-inhibited sensitized strain, primary screen (AID 1298;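 active means RAM network inhibition above 8.4% in each of two replicates, 3 SD over the compound average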;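 further: 0% = DMSO untreated cells without growth and 100% = 10 µM 1-NA-PP1 full growth; higher means more yeast growth rescued from 5-FOA killing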); details: S. cerevisiae cbk1-as DSE1-URA3 strain, 5-FOA growth OD615, 2 d; at 50 µM; active compounds read high

Row | SMILES | growth inhibition [1] [%] | growth inhibition [2] | viability increase [3] [%] | viability [4] | viability [5] | inhibition [6] [%] | RAM network inhibition [7] [%]
1 | CC(O)c1cccc(NC(=O)CCC(=O)O)c1 (stereo unspecified) | 0.85 | -3.43% | -2.35 | 98.9% | 95.4% | 1.97 | -1.13
2 | O=S(=O)(c1cccc2cccnc12)N(CCO)CCO | -15.2 | -15.5% | -0.99 | 103% | 101% | 2.62 | 2.69
3 | C=CCN1C(=O)c2oc3ccccc3c(=O)c2C1c1ccc(O)c(OC)c1 (stereo unspecified) | 3.61 | 3.18% | -2.61 | 101% | 95.4% | 2.72 | 5.67
4 | COc1ccc(-n2c(Cc3cccn3C)nnc2SCC(=O)Nc2ccccc2C)cc1 | -11.6 | 11.1% | -2.39 | 86% | 81.7% | 1.33 | 7.38
5 | Cc1ccc2[nH]c(=O)c3cc(C(=O)N4CCN(C(=O)c5ccco5)CC4)sc3c2c1 | 5.33 | 7.05% | -3.84 | 99% | 92.3% | 1.16 | 7.89
6 | CC1CN(S(=O)(=O)c2ccc(C(=O)Nc3nnc(-c4ccc5c(c4)CCCC5)o3)cc2)CC(C)O1 (stereo unspecified) | -19.1 | 1.69% | -5.17 | 21.1% (active) | 19.7% (active) | 1.67 | 5.1
7 | Cc1ccc(N2CCN(c3cc(C)nc4nc(C)nn34)CC2)c(C)c1 | -17.8 | 25.7% | -2.76 | 83.3% | 75.8% | -0.325 | 2.52
8 | Cc1cc2cc(CNC(=O)c3ccco3)ccc2n1C | -7.55 | -15.6% | -4.26 | 106% | 94.4% | 1.89 | 6.42
9 | Cc1ccc(CNC(=O)c2cc3c(=O)n(C)c4ccccc4c3n2C)o1 | 1.32 | 0.445% | -4.08 | 106% | 104% | 2.61 | 4.84
10 | Cc1ccc(S(=O)(=O)NCC(=O)N2CCCCC2)cc1 | -11.1 | -11.9% | -1.13 | 97.8% | 102% | 0.465 | 1.88
11 | O=C1C(Cl)=C(NCC2CCCO2)C(=O)N1C1CCCCC1 (stereo unspecified) | -2.76 | 8.66% | -3.97 | 88.3% | 90.2% | 1.46 | 5.88
12 | COc1ccc(CC(=O)Nc2cc(=O)n(C)c(=O)n2C)cc1 | -5.75 | -4.35% | 0.44 | 102% | 91% | 1.85 | -2.12
13 | Cc1ccc(S(=O)(=O)CCc2nc3ccccc3n2CCC#N)cc1 | 4.59 | 0.82% | -7.34 | 23.5% (active) | 18.7% (active) | 0.995 | 0.01
14 | CC/C(=C\C(=O)c1ccncc1)Nc1ccc(O)cc1 | -4.59 | 8.96% | -3.41 | 92.8% | 83.7% | 1.58 | 2.31
15 | O=c1nc2n(c3sc4c(c13)CCC4)Cc1ccccc1-2 | -15.5 | -9.3% | -2.14 | 94.2% | 100% | 1.48 | 1.43
16 | CC1CCCN(Cc2nc3c(c(=O)n(C)c(=O)n3C)n2CC(=O)c2ccccc2)C1 (stereo unspecified) | -8.04 | -16.3% | -4.65 | 78.2% | 81.2% | -0.325 | 4.05
17 | CCOC(=O)N1CCN(C(=O)c2cc3c(=O)n(C)c4ccccc4c3n2C)CC1 | -9.54 | 1.15% | -2.85 | 94.6% | 89.9% | 1.31 | 0.42
18 | CCC(C)C1C(C#N)=C(N)OC2=C1C(=O)CC(C)(C)C2 (stereo unspecified) | -10.1 | -15.1% | -3.48 | 103% | 86.5% | 1.31 | 6.21
19 | Cn1c(=O)[nH]c(=O)c2c1nc(N1CCCCC1)n2CCSc1nc2ccccc2o1 | -4.52 | -1.63% | -3.7 | 90.7% | 92.4% | 1.11 | 1.87
20 | O=C(O)c1ccc(Cl)c2c1C1C=CCC1C(c1ccccn1)N2 (stereo unspecified) | -7.86 | 8.06% | -2.57 | 98.3% | 94.6% | 2.31 | 1.25
21 | COC(=O)Cn1cnc2c(nnn2-c2cccc(Cl)c2)c1=O | -0.625 | 0.135% | 1.53 | 108% | 99.4% | 1.28 | -1.59
22 | CCn1cc(S(=O)(=O)CC(=O)Nc2ccc3c(c2)OCCO3)c2ccccc21 | -12.1 | -19.9% | 0.14 | 101% | 95.3% | 2.54 | 9.35

Row | SMILES | growth inhibition [1] [%] | growth inhibition [2] | viability increase [3] [%] | viability [4] | viability [5] | inhibition [6] [%] | RAM network inhibition [7] [%]
23 | CCN(CCC(=O)Nc1cc(OC)cc(OC)c1)Cc1ccccc1 | 1.21 | -14.7% | -2.96 | 84.4% | 85.8% | 2.68 | 3.12
24 | Cn1c(NC(=O)C2CCCC2)cc(=O)n(C)c1=O | 0.48 | -4.17% | -0.06 | 105% | 95.4% | 0.58 | -1.4
25 | C=CCOc1ccc(/C=C/C(C)=N\O)cc1 | 3.48 | 7.77% | -3.27 | 93.2% | 96.3% | 1.11 | 9.15
26 | CCOC(=O)C1CCCN(C(=O)c2ccc(CNc3c(N4CCC(C)CC4)c(=O)c3=O)cc2)C1 (stereo unspecified) | -16.1 | -24.3% | 0.29 | 102% | 98.9% | 2.57 | 4.84
27 | CCOc1cccc(N2C(=O)CC(NCc3ccc(S(N)(=O)=O)cc3)C2=O)c1 (stereo unspecified) | -14.7 | -1.03% | -1.3 | 101% | 94.7% | 0.44 | 2.35
28 | O=C(Nc1nc(-c2ccccc2)cs1)c1cccs1 | -5.78 | -1.27% | -1.21 | 66.3% | 72.8% | -0.845 | 2.45
29 | COc1ccc(N(CC(=O)Nc2nc3ccc(C)cc3s2)S(=O)(=O)c2c(C)nn(C)c2C)cc1 | -5.89 | -16.3% | -7.24 | 64.9% | 57.1% | 1.33 | 6.79
30 | CCOC(=O)N1CCN(C(=O)CSc2nnc(-c3cccs3)o2)CC1 | 0.955 | 3.94% | 0.87 | 104% | 108% | 0.595 | 1.07
31 | Cc1ccc(-c2nc(C#N)c(N3CCCCC3)o2)cc1 | -4.44 | -6.95% | -1.61 | 98% | 78.1% | 1.51 | 3.37
32 | Cc1cc(N2C(=O)C3C4c5ccccc5C(c5ccccc54)C3C2=O)no1 (stereo unspecified) | -9.23 | -12.7% | -2.14 | 80.2% | 90.7% | 0.02 | 5.19
33 | CCn1cc(C(=O)NCC2CCCO2)c2cc(OC)c(OC)cc2c1=O (stereo unspecified) | -8.12 | -20.1% | -1.89 | 95.4% | 101% | 0.955 | 1.29
34 | Cn1c(Cn2c(=O)sc3ccccc32)nnc1SCC(=O)N1CCCC1 | -7.01 | -4.62% | 0.61 | 97% | 99.3% | 1.95 | 6.71
35 | O=C1O/C(=C\C(=O)N2CCOCC2)c2ccccc21 | -2.53 | 2.46% | -1.56 | 94.5% | 99.2% | 2.46 | 4.69
36 | FC(F)Sc1ccc(Nc2ncnc3nc[nH]c23)cc1 | 16.9 | 57.8% (active) | -1.54 | 92.8% | 90.5% | 1.23 | 4.41
37 | O=c1nc2s/c(=C\c3ccco3)c(=O)n2nc1Cc1ccccc1 | -15.4 | -3.2% | -2.41 | 97.7% | 94.8% | 2.04 | 4.31
38 | CCCCSc1nc2c(cnn2-c2ccc(C)c(C)c2)c(=O)[nH]1 | -3.77 | 8.57% | -6.91 | 59.1% | 59.5% | 1.05 | 5.36
39 | O=C(NC(C(=O)c1ccccc1)N1CCOCC1)c1ccccc1 (stereo unspecified) | -2.93 | 13.8% | -2.37 | 99.3% | 101% | 1.61 | 1.98
40 | O=C(O)c1cnn2c1NC(c1cccs1)CC2C(F)(F)F (stereo unspecified) | -22.6 | -21.6% | 0.98 | 96.8% | 104% | 1.5 | 4.4
41 | CCC(C)Sc1nc2c(cnn2-c2ccc(C)cc2)c(=O)[nH]1 (stereo unspecified) | -13 | -3.34% | -3.06 | 93.9% | 88.9% | 4.24 | 0.41
42 | COc1ccc(S(=O)(=O)N2CCC(C(N)=O)CC2)cc1 | 6.47 | -3.14% | 0.89 | 106% | 102% | 3.44 | 4.25
43 | Cc1cc(=O)oc2cc(OCC(O)CN3CCN(c4ccc(F)cc4)CC3)ccc12 (stereo unspecified) | -10.4 | -2.92% | -0.12 | 74.5% | 80.8% | 0.85 | -0.18

Reference: PubChem BioAssay
